Read-outs that look alike come from different tables or passages of the source.
Columns and labels:
LSCe cells [1] = test: LSCe cell co-culture cobblestone area; format: cell-based, mouse; conditions: for EC50: read-out: EC50 for LSCe cells in co-culture (cobblestone area formation), MLL-AF9 LSCe cells in co-culture with stroma; for selective inhibition of LSCe cells relative to normal HSPCs: co-culture; for validated hit from the screen: inhibits LSCe cells relative to normal HSPCs, no significant stromal toxicity
normal HSPCs = test: HSPC co-culture on primary bone marrow stromal cells; format: cell-based, mouse
Method in brief: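 Normal mouse HSPCs (400 per well) were plated in 384-well format on primary CD105⁺ bone-marrow stromal cells and held at 33°C/5% CO₂. The stroma was isolated from GFP-transgenic or wild-type C57BL/6 mice by anti-CD105 magnetic-bead selection and grown 2–3 days at 33°C before use. Test compound was run at 8–12 concentrations in duplicate, with a cytotoxic control at 22 μM.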

[2] = test system: human AML cell lines (U937, THP-1, NOMO-1, SKM-1, NB4, and OCI-AML3); test: Human AML cell line viability screen; format: cell-based; conditions: for EC50: Homo sapiens
[3] = test system: LSCe cells on pretreated OP9 stroma; test: Stromal pretreatment screen; format: cell-based, mouse
[4] = test system: OP9 or BMSC stromal cells; test: Stromal toxicity screen; format: cell-based, mouse; conditions: stroma pretreatment
Method in brief: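 OP9 (6,750/well) or primary BMSC (2,000/well) stromal cells plated in 384-well plates. After 24 h, test compound added at 8 concentrations; incubated 72 h at 37°C/5% CO₂. Viability read by CellTiter-Glo ATP luminescence. Toxicity called when mean signal fell 3 SD (BMSC) or 5 SD (OP9) below DMSO control at concentrations below 20 μM.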

[5] = test system: patient-derived, primary human leukemia cells; test: Human CAFC assay, patient-derived leukemia cells on MS-5 stroma; format: cell-based; conditions: lovastatin: treated 6 days, assessed at 5 weeks (2 weeks for FLT3-ITD)
Method in brief: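 CD34-enriched cells from bone marrow/peripheral blood of AML patients (presentation or relapse) seeded on MS-5 mouse stroma (20,000/well, 96-well, plated 1 day earlier, 37°C/5% CO₂). Seeding density set for one cobblestone per control well at 5 weeks. Medium: α-MEM, 12.5% FCS, 12.5% horse serum, monothioglycerol, 1 µM hydrocortisone, 20 ng/ml human IL-3. Test compound added next day (0.2% DMSO final) for 6 days, then rinsed and refed; half media change at 3 weeks. Score: fraction of replicate wells with ≥6 tightly packed cells beneath stroma.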

[6] = test system: dsRed+ LSCe cells and GFP+ HSPCs; test: BMSC stromal pretreatment with admixed LSCe cells and HSPCs; format: cell-based, mouse; conditions: bone marrow stromal cells pretreated for 3 days
Method in brief: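 Wild-type C57BL/6 BMSC monolayers (384-well) treated with test compound for 3 days at 33°C/5% CO₂, then rinsed twice with PBS. 1200 GFP⁺ HSPCs (UbiquitinC-GFP mice) and 1200 dsRed⁺ LSCe cells plated together onto them. 5 days later, wells imaged at 10x in dsRed and GFP channels; total cell area per channel per well quantified. Mean ± SEM of quadruplicates.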

LSCe cells [7] = test: Gene-expression profiling of LSCe cells with GSEA; format: cell-based, mouse; conditions: 5 μM, 6 hours, in suspension
Method in brief: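 250,000 LSCe cells per sample exposed to test compound or DMSO (n = 5 and 2, respectively) for 6 h in suspension in IMDM, 10% FBS, 1% Pen-Strep. RNA extracted, amplified, and hybridized to Illumina MouseRef-8 v2.0 Expression BeadChips.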

murine AML cell lines = test: Murine myeloid cell line viability; format: cell-based; conditions: Mus musculus, 72 h, read-out: EC50 against murine AML cell lines
[8] = test system: normal HSPC (CD34+ cells from umbilical cord blood); test: Human CAFC assay, normal CD34+ cord blood cells on MS-5 stroma; format: cell-based; conditions: treated 6 days, assessed at 5 weeks
[9] = test system: dsRed+ LSCe cells and GFP+ HSPCs; test: Admixed LSCe cells and HSPCs co-cultured with primary BMSCs, direct treatment; format: cell-based, mouse; conditions: 200 nM lovastatin, assessed 5 days later
Method in brief: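 Primary BMSC monolayers from C57BL/6 mice plated in 384-well format. 3 days later, 800 dsRed⁺ LSCe cells and 1600 GFP⁺ HSPCs (UbiquitinC-GFP mice) added. Test compound or DMSO added 24 h later and incubated 5 days. Wells imaged in dsRed and GFP channels at 10x; total cell area per well quantified for each channel. Mean ± SEM of quadruplicates, two independent experiments.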

MOZ-TIF2 LSCe cells = test: MOZ-TIF2 LSCe cell co-culture with BMSCs; format: cell-based; conditions: Mus musculus, BMSC, read-out: EC50, MOZ-TIF2 LSCe cells in co-culture
LSCe cells [10] = test: Limiting dilution syngeneic transplantation of ex vivo treated LSCe co-cultures; design: species or system mouse; conditions: 500 to 10,000 LSCe cells, 24-hour ex vivo exposure to 5 μM lovastatin in co-culture with BMSCs
LSCe cells and HSPCs = conditions: mixed cultures exposed ex vivo 48 hours to 5 μM lovastatin; relative to DMSO
LSCe cells [11] = test: Mevalonate rescue of lovastatin treatment in LSCe/OP9 co-culture; format: cell-based, mouse; conditions: 2 mM mevalonate, 1 μM lovastatin, OP9 stroma
Method in brief: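 GFP⁺ OP9 stroma (13,500 per well) was plated on gelatin-coated 96-well plates. After 24 h, 2,000 sorted mouse LSCe cells were added. About 24 h later, 2 mM mevalonolactone and/or 1 μM lovastatin were added together, at constant DMSO (0.2% final). After 3 days, medium was fully changed and reagents were re-added.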

AML = conditions: phase 1 clinical trial in AML; cited from earlier work
FLT3-mutated AML = conditions: cited from earlier work

SMILES: CC1(C)C(C(=O)Nc2ccc(S(=O)(=O)c3ccc(NC(=O)C4C(C)(C)C4(C)C)cc3)cc2)C1(C)C [BRD7116]
- EC50 (LSCe cells [1]): 200 nM
- activity against normal HSPCs (normal HSPCs; co-cultured on primary BMSC stroma): limited activity
- inhibition of AML cell lines ([2]; at 20 μM): ~ 50%
- change in stromal morphology [3]: not accompanied by an obvious change in stromal morphology
- stromal cell viability (CellTiter-Glo) [4]: without evidence of altered stromal cell viability
- activity against patient-derived primary human leukemia cells (cobblestone area formation) [5]: showed activity
- relative inhibition of LSCe cells and HSPCs on pretreated stroma [6]: preferentially inhibited the LSCe cells compared to HSPCs
- transcriptional changes (GSEA) (LSCe cells [7]): induced transcriptional changes consistent with myeloid differentiation

SMILES: CC(C)c1c(C(=O)Nc2ccccc2)c(-c2ccccc2)c(-c2ccc(F)cc2)n1CC[C@@H](O)C[C@@H](O)CC(=O)O [atorvastatin]
- selective inhibition of LSCe cells relative to normal HSPCs (LSCe cells [1]): selectively inhibited LSCe cells relative to normal HSPCs

SMILES: CC1=C(O)C(=O)C=C2C1=CC=C1[C@@]2(C)CC[C@@]2(C)[C@@H]3C[C@](C)(C(=O)O)CC[C@]3(C)CC[C@]12C [celastrol]
- validated hit from the screen (LSCe cells [1]): among the 155 validated hits

SMILES: COCc1c(C(C)C)nc(C(C)C)c(/C=C/[C@@H](O)C[C@@H](O)CC(=O)O)c1-c1ccc(F)cc1 [cerivastatin]
- selective inhibition of LSCe cells relative to normal HSPCs (LSCe cells [1]): selectively inhibited LSCe cells relative to normal HSPCs

SMILES: CC(C)n1c(/C=C/C(O)CC(O)CC(=O)O)c(-c2ccc(F)cc2)c2ccccc21 (centres unmarked) [fluvastatin]
- selective inhibition of LSCe cells relative to normal HSPCs (LSCe cells [1]): selectively inhibited LSCe cells relative to normal HSPCs

SMILES: CC[C@H](C)C(=O)O[C@H]1C[C@@H](C)C=C2C=C[C@H](C)[C@H](CC[C@@H]3C[C@@H](O)CC(=O)O3)[C@H]21 [lovastatin]
- EC50 (LSCe cells [1]): ~200 nM
- toxicity to normal HSPCs (normal HSPCs; concentrations as high as 20 μM, co-culture with BMSCs): no apparent toxicity
- EC50 ([2]; read-out: EC50 against human AML cell lines): > 2000 nM
- EC50 (murine AML cell lines): > 2000 nM
- activity against patient-derived primary human leukemia cells (cobblestone area formation) [5]: inhibited cobblestone area formation for all 6 patient-derived AML samples
- inhibition of normal HSPC cobblestone area formation [8]: no inhibition
- relative inhibition of admixed LSCe cells and HSPCs [9]: selectively inhibited the dsRed^+ leukemia cells while sparing the GFP^+ HSPCs
- EC50 (MOZ-TIF2 LSCe cells): < 250 nM
- leukemia development after transplantation (LSCe cells [10]): only one animal in the lovastatin group developed leukemia by 11.5 weeks
- survival of transplanted mice (LSCe cells and HSPCs): survived substantially longer

SMILES: CC(O)(CCO)CC(=O)O (centres unmarked) [mevalonate]
- rescue of the anti-leukemia effects of lovastatin (LSCe cells [11]): fully rescued

SMILES: CCCCc1ccc2[nH]c(NC(=O)OC)nc2c1 [parbendazole]
- EC50 ([2]; read-out: EC50, AML cell line viability): < 625 nM

SMILES: C=C1C(=O)O[C@H]2[C@H]1CC/C(C)=C/CC[C@@]1(C)O[C@@H]21 [parthenolide]
- validated hit from the screen (LSCe cells [1]): among the 155 validated hits

SMILES: CC[C@H](C)C(=O)O[C@H]1C[C@H](O)C=C2C=C[C@H](C)[C@H](CC[C@@H](O)C[C@@H](O)CC(=O)O)[C@H]21 [pravastatin]
- scoring in LSCe co-culture assay (LSCe cells [1]): did not score
- anti-leukemia effect in patients (AML): preliminary evidence of an anti-leukemia effect
- scoring in model of FLT3-mutated AML (FLT3-mutated AML): did not score

SMILES: CC(C)c1nc(N(C)S(C)(=O)=O)nc(-c2ccc(F)cc2)c1/C=C/[C@@H](O)C[C@@H](O)CC(=O)O [rosuvastatin]
- selective inhibition of LSCe cells relative to normal HSPCs (LSCe cells [1]): selectively inhibited LSCe cells relative to normal HSPCs

SMILES: CCC(C)(C)C(=O)O[C@H]1C[C@@H](C)C=C2C=C[C@H](C)[C@H](CC[C@@H]3C[C@@H](O)CC(=O)O3)[C@H]21 [simvastatin]
- selective inhibition of LSCe cells relative to normal HSPCs (LSCe cells [1]): selectively inhibited LSCe cells relative to normal HSPCs

SMILES: Cc1c(C)c2c(c(C)c1O)CCC(C)(COc1ccc(CC3SC(=O)NC3=O)cc1)O2 (centres unmarked) [troglitazone]
- sensitivity of AML cell lines ([2]; concentrations as high as 35 μM): none of the AML cell lines tested was sensitive
- change in stromal morphology [3]: dose-dependent adipocytic change in the stroma
